Assays:
L1210 [1] = assay: Intracellular level of conjugate in L1210 cells in the presence of DFMO at 10 uM; type: functional, cell-based; settings: Mus musculus
Procedure, shortened: (§1)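 L1210 cells in RPMI 1640/10% FCS with 2 mM aminoguanidine, seeded at 4 × 10⁴ cells/mL. Conjugate, with or without 5 mM DFMO, added at seeding; cells cultured 48 h, washed in cold NaCl, and extracted with 0.2 N HClO₄. Conjugate and free putrescine, spermidine and spermine quantified by ion-pair HPLC (UV 254 nm, fluorescence ex 345/em 455 nm); normalised to protein. Student's t-test, p<0.05.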

CHO [2] = assay: Cellular uptake in CHO cells at 10 uM; type: ADME, cell-based, Cricetulus griseus; settings: chinese hamster
Procedure, shortened: (§2)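 CHO (RPMI 1640, 10% FCS, 2 mM aminoguanidine) and CHO-MG (plus L-proline) cells seeded at 2 × 10⁵ cells/mL. Conjugate added 24 h after seeding and cells harvested 24 h later, then washed in cold 0.14 M NaCl and sonicated in 0.2 N HClO₄. Supernatant analysed by ion-pair reversed-phase HPLC (n-octanesulfonate), expressed as nmol/mg protein; mean ± SD of three determinations.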

CHO [3] = assay: Cellular uptake in CHO cells at 5 uM; type: ADME, cell-based, Cricetulus griseus; settings: chinese hamster; procedure, shortened: as §2
CHO-MG [4] = assay: Cellular uptake in CHO-MG cells at 10 uM; type: ADME, cell-based, Cricetulus griseus; settings: chinese hamster; procedure, shortened: as §2
CHO-MG [5] = assay: Cellular uptake in CHO-MG cells at 5 uM; type: ADME, cell-based, Cricetulus griseus; settings: chinese hamster; procedure, shortened: as §2
CHO-MG [6] = assay: Selectivity for uptake in CHO cell line over CHO-MG cell line at 10 uM; type: functional, cell-based; settings: Cricetulus griseus
Procedure, shortened: (§3)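 Ratio of intracellular conjugate level in CHO over CHO-MG cells. Both lines were exposed to conjugate 24 h after seeding at 2 × 10⁵ cells/mL, for 24 h with 2 mM aminoguanidine in the medium. Levels were measured by ion-pair HPLC of perchloric extracts and normalised to protein (nmol/mg).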

[7] = Selectivity for uptake in CHO cell line over CHO-MG cell line at 5 uM; type: functional, Cricetulus griseus; procedure, shortened: as §3
L1210 [8] = assay: Intracellular level of putrescine in L1210 cells in the absence of DFMO at 10 uM; type: functional, cell-based; settings: Mus musculus; procedure, shortened: as §1
L1210 [9] = assay: Intracellular level of spermine in L1210 cells in the absence of DFMO at 10 uM; type: functional, cell-based; settings: Mus musculus; procedure, shortened: as §1
L1210 [10] = assay: Intracellular level of conjugate in L1210 cells in the absence of DFMO at 10 uM; type: functional, cell-based; settings: Mus musculus; procedure, shortened: as §1
L1210 [11] = assay: Intracellular level of spermine in L1210 cells in the presence of DFMO at 10 uM; type: functional, cell-based; settings: Mus musculus; procedure, shortened: as §1
Phosphodiesterase 1 = Phosphodiesterase 1 (Bos taurus, UniProt Q01061+P14100); assay: Inhibition of bovine calmodulin-activated cAMP dependent phosphodiesterase; type: protein assay
Procedure, shortened: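 Crude bovine heart PDE preparation containing calmodulin and Ca²⁺ (0.2 milliunit). Incubated 20 min at 37 °C with 0.1 mM [8-³H]cAMP and graded drug concentrations in 30 mM Tris-HCl, 3 mM MgSO₄, 0.6 mM AMP. Stopped with ZnSO₄; Ba(OH)₂ precipitated AMP with BaSO₄; supernatant radioactivity counted. IC50 is the concentration giving 50% inhibition.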

L1210 [12] = assay: Intracellular level of spermidine in L1210 cells in the absence of DFMO at 10 uM; type: functional, cell-based; settings: Mus musculus; procedure, shortened: as §1
L1210 [13] = assay: Intracellular level of spermidine in L1210 cells in the presence of DFMO at 10 uM; type: functional, cell-based; settings: Mus musculus; procedure, shortened: as §1

Drug uptake (CHO [2]) | Drug uptake (CHO [3]) | Drug uptake (CHO-MG [4]) | Drug uptake (CHO-MG [5]) | IC50 (Phosphodiesterase 1) | SMILES | Drug uptake (L1210 [1]) | Ratio (CHO-MG [6]) | Selectivity ratio [7] | Drug uptake (L1210 [8]) | Drug uptake (L1210 [9]) | Drug uptake (L1210 [10]) | Drug uptake (L1210 [11]) | Drug uptake (L1210 [12]) | Drug uptake (L1210 [13])
0.029 nmol/mg | 0.029 nmol/mg | 0.022 nmol/mg | 0.029 nmol/mg | > 500 µM | NCCCNCCCCNCCCNC1=Nc2ccccc2CC1 | 2.4 nmol/mg | 1.3 | 1 | 0.33 nmol/mg | 13.9 nmol/mg | 1.5 nmol/mg | 13.9 nmol/mg | 8.1 nmol/mg | 4.2 nmol/mg
2.1 nmol/mg | 1.2 nmol/mg | 0.37 nmol/mg | 0.26 nmol/mg | > 500 µM | NCCCCNC1=Nc2ccccc2CC1 | 0.34 nmol/mg | 5.7 | 4.6 | 1.8 nmol/mg | 12.5 nmol/mg | 0.26 nmol/mg | 16.5 nmol/mg | 21 nmol/mg | 0.94 nmol/mg

From ChEMBL document CHEMBL1148584, “Effect of polyamine homologation on the transport and biological properties of heterocyclic amidines” (J Med Chem, 2006)
